Reference: PubChem BioAssay AID540295 (The Scripps Research Institute Molecular Screening Center, 2011)
Screen size: about 360,000 compounds; about 1,700 (0.47%) were called active.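 Rule for the calls: active = inhibition above its plate's cutoff, the mean of tested wells on that plate plus 3 SD (cut at about 29% in these data); inactive = the rest.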 For the sample, actives were picked, then their nearest neighbours and some compounds at random.

What follows are compounds tested against Melanocortin receptor 4 (Homo sapiens) (UniProt P32245) (assay: MC4R antagonists of cAMP signaling, primary screen, cell-based, TR-FRET, antagonist arm of biased-ligand search (AID 540295;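 note: 0% = Melanotan II alone and 100% = Melanotan II plus saturating MCL0020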)). Conditions: MC4R-expressing cells, MTII-stimulated cAMP, LANCE TR-FRET; at 6.5 µM; active compounds read high.
Chain of Melanocortin receptor 4 (Homo sapiens) (P32245 whole entry, looked up): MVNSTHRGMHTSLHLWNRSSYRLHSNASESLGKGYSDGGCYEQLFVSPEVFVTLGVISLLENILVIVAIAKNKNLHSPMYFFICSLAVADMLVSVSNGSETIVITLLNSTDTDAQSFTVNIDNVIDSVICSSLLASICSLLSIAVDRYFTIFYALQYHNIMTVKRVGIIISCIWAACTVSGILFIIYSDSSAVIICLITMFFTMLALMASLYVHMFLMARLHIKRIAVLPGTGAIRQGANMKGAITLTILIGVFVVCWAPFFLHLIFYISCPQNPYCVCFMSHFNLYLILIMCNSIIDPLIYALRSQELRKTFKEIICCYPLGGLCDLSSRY
How it was run: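 System: U2OS cells stably expressing human melanocortin 4 receptor (MC4R). Reagent: Melanotan II challenge after compound preincubation. Doses: 6.5 µM. Times: 30-min compound, 1-h challenge, 1-h detection, room temperature. Measured by: TR-FRET with Eu-cAMP and labeled anti-cAMP, 671 nm. Replicates: singlicate.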
`CC(=O)c1ccc(S(=O)(=O)Nc2ccc(-c3ccc4nncn4n3)cc2)cc1` was tested, and the inhibition was 4.19% (inactive).
In the case of `CCNC(=O)CCc1nc(-c2ccc(C(C)(C)C)cc2)no1`, the inhibition is reported as 9.83% (inactive).
In the case of `Cc1ccc(Sc2cc(C(=O)c3ccccc3C(=O)O)ccc2[N+](=O)[O-])cc1`, the inhibition is reported as -7.09% (inactive).
With `CC(=O)Nc1ccc(Sc2ccccc2C(=O)N2CCCC2)cn1` the inhibition was 32% (active).
In the case of `Cc1sc2nc(-c3ccccc3F)oc(=O)c2c1C`, the inhibition is reported as 2.06% (inactive).
`COc1cc(C(=O)NCc2ccc(-n3cccc3)cc2)cc(OC)c1OC` was tested, and the inhibition was 5.76% (inactive).
For `Cc1cccc(CN2CCC(CNC(=O)Nc3ccc(F)c(Cl)c3)CC2)c1`, the inhibition was 1.8% (inactive).
For `Cc1ccc(C)c(NC2=NCC(=O)N2c2ccc3c(c2)OCCO3)c1`, the inhibition was -2.27% (inactive).
For `CCCCCOc1ccc(/C=C/C(=O)NCCc2nc3ccccc3[nH]2)cc1OC`, the inhibition was 6.2% (inactive).
For `C=CCn1c2ccccc2c2nnc(SCc3[nH]c(=O)[nH]c3C(=O)CCCCC(=O)OCC)nc21`, the inhibition was -12.2% (inactive).
In the case of `CC(=O)NC12CC3CC(C1)CC(C(=O)N1CCN(C(=O)c4ccco4)CC1)(C3)C2`, the inhibition is reported as -0.56% (inactive).
In the case of `Cc1nn(Cc2ccc(F)cc2)c(C)c1NC(=O)c1noc2c1CCc1ccccc1-2`, the inhibition is reported as 10.4% (inactive).
In the case of `CC(C)Oc1ccc(/C=C(\NC(=O)/C=C/c2ccco2)C(=O)NCCc2nc3ccccc3[nH]2)cc1`, the inhibition is reported as 28.9% (active).
`CC(C)=C(NC(=O)c1ccco1)C(=O)NCCc1nc2ccccc2[nH]1` was tested, and the inhibition was 2.22% (inactive).
For `COc1ccnc(Oc2ccccc2)n1`, the inhibition was 0.1% (inactive).
For `Cc1ccc(NC(=O)CCCNC(=O)c2ccc(Cl)cc2)cc1S(=O)(=O)N1CCOCC1`, the inhibition was -7.04% (inactive).
`COc1ccc(S(=O)(=O)N2CCOC2CNC(=O)C(=O)NCc2ccc(F)cc2)cc1` (configuration not stated) was tested, and the inhibition was 5.37% (inactive).
In the case of `O=C(COC(=O)Cn1cnc2ccccc2c1=O)NCc1ccccc1Cl`, the inhibition is reported as 10.8% (inactive).
In the case of `CCN1CCN(c2nc(Nc3cc(OC)ccc3OC)nc(Nc3cc(OC)ccc3OC)n2)CC1`, the inhibition is reported as 12.3% (inactive).
In the case of `Cc1ccc([N+](=O)[O-])cc1S(=O)(=O)N1CCCN(C)CC1`, the inhibition is reported as -8.59% (inactive).
`CCOC(=O)N1CCN(Cc2nnc(-c3ccccc3Cl)o2)CC1` was tested, and the inhibition was 2.09% (inactive).
With `Cc1ccc(S(=O)(=O)N(C)CC(=O)OCC(=O)N2CC(=O)Nc3ccccc32)cc1` the inhibition was 33.9% (active).
For `O=C(CN1CCCSc2ccccc21)N1CCN(S(=O)(=O)c2ccccc2)CC1`, the inhibition was 5.29% (inactive).
With `CC1(C)Cc2ccccc2/C(=C/C(=O)c2ccccc2)N1` the inhibition was -4.86% (inactive).
With `CN(CC(=O)NCCc1ccccn1)S(=O)(=O)c1ccc(Cl)cc1` the inhibition was 30.3% (active).
`Cc1cc(=O)oc2c3c(cc(OCC(=O)NCC(O)c4ccccc4)c12)OC(C)(C)CC3` (configuration not stated) was tested, and the inhibition was 14.2% (inactive).
With `Cc1cc(=O)oc2cc(NC(=O)C3CC(=O)N(Cc4ccccc4)C3)ccc12` (configuration not stated) the inhibition was 15.7% (inactive).
In the case of `CCCNc1ncnc2sc(C)c(C)c12`, the inhibition is reported as -9.19% (inactive).
For `Cc1ccc(S(=O)(=O)N(CC(=O)N/N=C/c2ccc(F)cc2)c2cccc3cccnc23)cc1`, the inhibition was 15.1% (inactive).
For `COCC(=O)Nc1c(C(=O)N2CCCC2)oc2ccccc12`, the inhibition was 2.6% (inactive).
`CC1(C)C(c2cccs2)=[N+]([O-])C2(CCCCC2=O)N1O` (configuration not stated) was tested, and the inhibition was 29.8% (active).
`O=C(Nc1ccc2ccccc2c1[N+](=O)[O-])c1ccccc1` was tested, and the inhibition was -1.17% (inactive).
`COc1cc(NC(=O)c2cc(-c3ccc(F)cc3OC(C)C)n[nH]2)cc(OC)c1OC` was tested, and the inhibition was 19.5% (inactive).
`N#Cc1c(-c2cccs2)nc(SCC(=O)c2ccc(Br)cc2)[nH]c1=O` was tested, and the inhibition was 39.6% (active).
In the case of `Cc1ccc(S(=O)(=O)N2CCCC2C(=O)NCc2ccco2)cc1` (configuration not stated), the inhibition is reported as -0.46% (inactive).
For `C=CCn1c(=S)[nH]c2scc(-c3ccco3)c2c1=O`, the inhibition was 29.6% (active).
For `NC1=NC2(CCCCC2)N(c2ccc(F)cc2F)C(N)=N1`, the inhibition was 1.15% (inactive).
For `CN(C)C(CNC(=O)CCCOc1ccccc1)c1ccco1` (configuration not stated), the inhibition was 29.7% (active).
For `CC(=O)Nc1ccc(S(=O)(=O)N2CCn3cccc3C2C)cc1` (configuration not stated), the inhibition was 1.62% (inactive).
In the case of `O=C(c1cnc(Cl)c(Cl)c1)N1CCN(S(=O)(=O)c2ccc(F)cc2)CC1`, the inhibition is reported as 19.3% (inactive).
`N#CC1=C(N)Oc2[nH]c(=S)[nH]c(=O)c2C12C(=O)Nc1ccccc12` (configuration not stated) was tested, and the inhibition was -0.32% (inactive).
`COC(=O)COc1ccc(C2NC(=O)NC(C)=C2C(=O)NCc2ccccc2)cc1OC` (configuration not stated) was tested, and the inhibition was 21.9% (inactive).
`COc1ccc(CCNC(=O)CN2C(=O)COc3ccc(S(=O)(=O)N4CCCC4)cc32)cc1OC` was tested, and the inhibition was 3.63% (inactive).
With `Cn1nc(C(F)(F)F)cc1C(=O)O` the inhibition was -0.27% (inactive).
In the case of `NC(=O)COc1ccc(C23CC4CC(CC(C4)C2)C3)cc1`, the inhibition is reported as -2.25% (inactive).
In the case of `CC(OC(=O)CCCc1c[nH]c2ccccc12)C(=O)Nc1ccc(S(N)(=O)=O)cc1` (configuration not stated), the inhibition is reported as -3.17% (inactive).
For `C=CCOC(=O)C1=C(C)N=C2SCCC(=O)N2C1/C=C/c1ccccc1OC` (configuration not stated), the inhibition was 6.17% (inactive).
In the case of `Cn1cccc1C(=O)OCC(=O)c1ccc(Br)s1`, the inhibition is reported as 4.25% (inactive).
`O=C(N[C@@H](Cc1ccccc1)C(=O)OCc1ccccc1)c1nc[nH]c1C(=O)N[C@@H](Cc1ccccc1)C(=O)OCc1ccccc1` was tested, and the inhibition was 10.8% (inactive).
With `COC(=O)COc1ccc2c(=O)c(Oc3ccccc3Br)coc2c1` the inhibition was 11% (inactive).
For `O=C(COC(=O)/C=C/c1cn(-c2ccccc2)nc1-c1cccnc1)Nc1ccc(Cl)cc1Cl`, the inhibition was 11.1% (inactive).
In the case of `CC1=NN(C(C)C)C(=O)C1`, the inhibition is reported as 6.17% (inactive).
In the case of `Cc1ccc(NC(=O)C(C)OC(=O)C2CC3CCCC(C2)C3=O)cc1S(=O)(=O)N1CCOCC1` (configuration not stated), the inhibition is reported as -1.35% (inactive).
`O=C(COC(=O)CSc1ccccc1)Nc1ccc(F)cc1F` was tested, and the inhibition was 9.52% (inactive).
In the case of `CSc1ncnc2c1ncn2CCCNCC(C)c1ccccc1` (configuration not stated), the inhibition is reported as 0.11% (inactive).
`CC1(C)C(=O)Nc2ccccc2N1C(=O)COC(=O)Cn1cnc2ccccc2c1=O` was tested, and the inhibition was 13.1% (inactive).
With `CCOC(=O)N1CCN(C(=O)c2ccccc2N(Cc2ccccc2)S(=O)(=O)c2ccc(OC)cc2)CC1` the inhibition was -11% (inactive).
For `COC(=O)C[C@H]1C[C@@H]2c3cc(N(C)C)ccc3O[C@@H]2[C@H](CO)O1`, the inhibition was 13% (inactive).
With `Cc1cc(C)c(NC(=O)CN2C(=O)NC(Cc3ccccc3)C2=O)c(C)c1` (configuration not stated) the inhibition was -8.57% (inactive).
`CN(CC(=O)NNC(=O)CNC(=O)c1ccccc1Cl)S(=O)(=O)c1ccc(Cl)cc1` was tested, and the inhibition was 2.86% (inactive).
For `CC(C)CC(=O)Nc1cc(C(F)(F)F)ccc1N1CCOCC1`, the inhibition was 8.93% (inactive).
`CCOCc1nnc(NC(=O)CCS(=O)(=O)Cc2ccccc2)s1` was tested, and the inhibition was 4.21% (inactive).
For `O=[N+]([O-])/C=C/c1ccc2c(ccn2Cc2ccccc2)c1`, the inhibition was 46.2% (active).
With `COc1ccc(Sc2ccc(NC(=O)c3cccc(Cl)c3)cc2C#N)cc1` the inhibition was 5.3% (inactive).
In the case of `CCOC(=O)c1cc(C)nc(S(C)(=O)=O)c1C#N`, the inhibition is reported as 38.7% (active).
In the case of `Cc1ccc(S(=O)(=O)N2CCC(C(=O)OCC(=O)N3CC(=O)Nc4ccccc43)CC2)cc1`, the inhibition is reported as 20.2% (inactive).
`COc1ccc2c(c1)c1nc3n(c(=O)c1n2CC(=O)Nc1ccccc1)CCS3` was tested, and the inhibition was -10.3% (inactive).
With `Cc1ccc2c(c1)C1CN(C)CCC1N2S(=O)(=O)c1ccc(Oc2ccc([N+](=O)[O-])cc2)cc1` (configuration not stated) the inhibition was 2.73% (inactive).
With `COC(=O)c1sc(-c2ccc(C(C)(C)C)cc2)cc1NC(=O)/C=C/C(=O)O` the inhibition was 37.3% (active).
In the case of `O=C1C=CC(=O)N1c1ccc(N2CCCCC2)cc1`, the inhibition is reported as 43.8% (active).
`COc1ccc(Oc2c(Cl)cnn(-c3ccccc3)c2=O)cc1` was tested, and the inhibition was 54.6% (active).
In the case of `O=C(OCC(=O)N1CCCCCC1)c1ccc(Cl)nc1`, the inhibition is reported as 2.21% (inactive).
In the case of `CC1C(C)N(C(=O)CCl)c2ccccc2N1C(=O)CCl` (configuration not stated), the inhibition is reported as -4% (inactive).
In the case of `CC(C(=O)O)n1cnc2sc3c(c2c1=O)CCCC3` (configuration not stated), the inhibition is reported as -7.65% (inactive).
`CCOC(=O)COc1nc(C)cc(C(F)(F)F)c1C#N` was tested, and the inhibition was -2.8% (inactive).
`O=C(OCC(=O)N1CCCC1)c1ccc(Cl)nc1` was tested, and the inhibition was -3.4% (inactive).
`COc1ccc(NS(=O)(=O)c2ccc(N3CCOCC3)c(NC(=O)/C=C/C(=O)O)c2)cc1` was tested, and the inhibition was 0.91% (inactive).
In the case of `O=C(NC1=CC(=O)c2ccccc2C1=O)c1ccccc1`, the inhibition is reported as 34.6% (active).
In the case of `O=C(N/N=C\C1CC=CCC1)c1ccc(Br)o1` (configuration not stated), the inhibition is reported as 6.38% (inactive).
In the case of `CSc1nnc(NC(=O)c2nc(S(=O)(=O)Cc3ccc(C)cc3)ncc2Cl)s1`, the inhibition is reported as 44.6% (active).
For `COc1cc(OC)cc(-c2sc3ccc(OC)cc3c2-c2ccc3cc[nH]c3c2)c1`, the inhibition was 13% (inactive).
With `CSc1ccc(C#N)cc1NC(=O)c1ccc(Cl)cc1` the inhibition was 2.18% (inactive).
In the case of `CC=CCn1c(SCCCc2ccccc2)nc2c1c(=O)[nH]c(=O)n2C`, the inhibition is reported as -6.73% (inactive).
`CCOC(=O)N1CCN(C(=O)C2CCN(S(C)(=O)=O)CC2)CC1` was tested, and the inhibition was 3.32% (inactive).
In the case of `Cc1ccnc(NC(=O)c2ccc(Cl)c([N+](=O)[O-])c2)c1`, the inhibition is reported as 23.3% (inactive).
With `CCc1c(C)[nH]c(=S)c(C#N)c1C` the inhibition was 14.3% (inactive).
With `COc1ccccc1-c1n[nH]c2c1[C@H](C)CC[C@H]2C(C)C` the inhibition was 10% (inactive).
For `N#C/C=C1\Sc2ccccc2C(=O)N1CC(=O)N1CCN(S(=O)(=O)c2ccccc2)CC1`, the inhibition was 33.4% (active).
With `COc1ccc(CCCNC(=O)C2Cc3c(-c4cccc(C(N)=O)c4)ccnc3O2)cc1` (configuration not stated) the inhibition was 2.69% (inactive).
`CN(C)S(=O)(=O)c1ccc(NC(=O)COC(=O)Cn2[nH]c(=O)c3ccccc3c2=O)cc1` was tested, and the inhibition was 9.38% (inactive).
`CC(C)(C)C1CCC(OC(=O)CCC(=O)Nc2ccccc2)CC1` (configuration not stated) was tested, and the inhibition was 2.76% (inactive).
For `COC(=O)C1=C(C(=O)OC)C(c2cc([N+](=O)[O-])ccc2O)c2sc(=O)[nH]c2S1` (configuration not stated), the inhibition was 33.3% (active).
